For nine molecules, IC50 and Activity results are on record in ChEMBL document CHEMBL3393041, “Denhaminols A-H, dihydro-β-agarofurans from the endemic Australian rainforest plant Denhamia celastroides” (J Nat Prod, 2015).

The source made the active and inactive calls. The rule behind the calls is not given here.

Common to all, as to type: functional, cell-based
Test [1] deals with LNCaP. Put plainly: Growth inhibition of human LNCAP cells after 72 hrs by Alamar Blue assay. A digest of the protocol: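 LNCaP cells in phenol-red-free RPMI-1640 with 5% FBS were seeded 4000/well for 24 h, then treated with compounds diluted from DMSO into medium (DMSO ≤0.4%). Metabolic activity was read by AlamarBlue endpoint after 72 h. IC50 was calculated at 72 h. DMSO served as negative control and doxorubicin as positive control. Triplicate points; three independent experiments.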
In general terms: Alamar Blue is a resazurin reagent that responds to reducing activity.

The test system of test [2] is LNCaP. Put plainly: Reduction in phosphatidylethanolamine content in human LNCAP cells at 60 uM after 72 hrs by nile red staining based fluorescence microscopy. A digest of the protocol:
(§1)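 LNCaP cells were seeded at 3000/well on poly-L-ornithine-coated plates in phenol-red-free RPMI-1640 with 5% FBS for 48 h, then treated for 72 h. Cells were fixed in 4% paraformaldehyde for 20 min on ice and stained 20 min at RT in PBS with 1.0 μg/mL DAPI and 0.25 μg/mL Nile Red. Mean fluorescence was measured for neutral lipids (Cy3) and phospholipids (Cy5) in ~300 cells at 10×. Analysis used one-way ANOVA with Dunnett's test. DMSO was the negative control and TOFA the positive control. Duplicate points; three independent experiments.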

The subject of test [3] is LNCaP. Description: Reduction in phosphatidylcholine content in human LNCAP cells at 60 uM after 72 hrs by nile red staining based fluorescence microscopy. A digest of the protocol:
as §1

For test [4], the system named is LNCaP. Description: Reduction in triglyceride content in human LNCAP cells at 60 uM after 72 hrs by nile red staining based fluorescence microscopy. A digest of the protocol: as §1
In test [5] the test system is LNCaP. Put plainly: Reduction in sterol content in human LNCAP cells at 60 uM after 72 hrs by nile red staining based fluorescence microscopy. A digest of the protocol: as §1
In test [6] the test system is LNCaP. Description: Reduction in phosphatidylserine content in human LNCAP cells at 60 uM after 72 hrs by nile red staining based fluorescence microscopy. A digest of the protocol:
as §1

Test [7] concerns LNCaP. Description: Reduction in fatty acid content in human LNCAP cells at 60 uM after 72 hrs by nile red staining based fluorescence microscopy. A digest of the protocol:
as §1

The subject of test [8] is LNCaP. Description: Reduction in phosphatidylcholine content in human LNCAP cells at 25 uM after 72 hrs by nile red staining based fluorescence microscopy. A digest of the protocol:
as §1

The subject of test [9] is LNCaP. Description: Antiproliferative activity against human LNCAP cells assessed as change in cell morphology at 10 to 100 uM measured up to 96 hrs by live-cell imaging method. A digest of the protocol: (§2)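 LNCaP cells (ATCC) grown in phenol-red-free RPMI-1640 with 5% FBS at 37 °C, 5% CO2, kept in log phase. Cells seeded 4000/well for 24 h, then treated with compounds in DMSO diluted in medium (DMSO ≤0.4%). Plates imaged every 2 h for 96 h by IncuCyte live-cell imaging; growth read as confluence; morphology recorded from the images. DMSO as vehicle control.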

The test system of test [10] is LNCaP. Put plainly: Reduction in phosphatidylethanolamine content in human LNCAP cells at 25 uM after 72 hrs by nile red staining based fluorescence microscopy. A digest of the protocol:
as §1

Test [11] relates to LNCaP. Description: Antiproliferative activity against human LNCAP cells assessed as enlargement, granulation and cell burst at 10 to 100 uM by live-cell imaging method. Particulars: TDE = time-dependent effect. A digest of the protocol:
as §2

Test [12] concerns LNCaP. Description: Antiproliferative activity against human LNCAP cells assessed as enlargement, granulation and cell burst measured every 2 hrs for 96 hrs by live-cell imaging method. A digest of the protocol: as §2
Test [13] relates to LNCaP. Description: Reduction in phosphatidylserine content in human LNCAP cells at 25 uM after 72 hrs by nile red staining based fluorescence microscopy. A digest of the protocol: as §1
The subject of test [14] is LNCaP. Put plainly: Reduction in sterol content in human LNCAP cells at 10 uM after 72 hrs by nile red staining based fluorescence microscopy. A digest of the protocol:
as §1

The subject of test [15] is LNCaP. Put plainly: Reduction in triglyceride content in human LNCAP cells at 10 uM after 72 hrs by nile red staining based fluorescence microscopy. A digest of the protocol:
as §1

Test [16] relates to LNCaP. Description: Reduction in phosphatidylserine content in human LNCAP cells at 10 uM after 72 hrs by nile red staining based fluorescence microscopy. A digest of the protocol: as §1
The subject of test [17] is LNCaP. Put plainly: Reduction in phosphatidylethanolamine content in human LNCAP cells at 10 uM after 72 hrs by nile red staining based fluorescence microscopy. A digest of the protocol:
as §1

The subject of test [18] is LNCaP. Description: Reduction in phosphatidylcholine content in human LNCAP cells at 10 uM after 72 hrs by nile red staining based fluorescence microscopy. A digest of the protocol:
as §1

Test [19] has as its system LNCaP. Description: Reduction in fatty acid content in human LNCAP cells at 10 uM after 72 hrs by nile red staining based fluorescence microscopy. A digest of the protocol: as §1

As usually defined, the IC50 is the concentration that inhibits the measured activity by half.

Consider `CC(=O)OC[C@@]12[C@@H](OC(C)=O)CC[C@](C)(O)[C@]13OC(C)(COC(=O)c1ccccc1)[C@H](C[C@@H]2OC(=O)/C=C/c1ccccc1)[C@H]3OC(C)=O` (stereo partly specified), for which the IC50 with LNCaP [1] was above 10 µM.
On the same count and under the same terms, the same measure for `C/C=C(\C)C(=O)OCC1(C)O[C@]23[C@H](OC(C)=O)[C@H]1C[C@H](OC(=O)/C=C/c1ccccc1)[C@]2(COC(C)=O)[C@@H](OC(=O)COC(C)=O)CC[C@]3(C)O` (stereo partly specified): above 10 µM.
In the test on LNCaP [1], `CC(=O)OC[C@@]12[C@@H](OC(C)=O)CC[C@](C)(O)[C@]13OC(C)(C)[C@H]([C@H](O)[C@@H]2OC(=O)/C=C/c1ccccc1)[C@H]3OC(C)=O` came in with a half-inhibitory concentration (IC50) above 10 µM.
As for `CC(=O)OC[C@@]12[C@@H](OC(C)=O)CC[C@](C)(O)[C@]13OC(C)(C)[C@H](C[C@@H]2OC(=O)/C=C/c1ccccc1)[C@H]3OC(C)=O`, the outcome in the test on LNCaP [2], in the test with LNCaP [3], in the test on LNCaP [4], with LNCaP [5], in the test with LNCaP [6] and in the test on LNCaP [7] was Active. In addition, the IC50 in the test with LNCaP [1] is above 10 µM.
For the molecule `C/C=C(\C)C(=O)OCC1(C)O[C@]23[C@H](OC(C)=O)[C@H]1[C@H](O)[C@H](OC(=O)/C=C/c1ccccc1)[C@]2(C)[C@@H](OC(=O)COC(C)=O)CC[C@]3(C)O` (stereo partly specified), the result with LNCaP [8], in the test on LNCaP [9], with LNCaP [10] and in the test on LNCaP [13] was Active. The IC50 in the test on LNCaP [1] was above 10 µM. Also, the Activity entry in the test on LNCaP [11] was “tde”; with LNCaP [12] it was “Dose-dependent effect”.
In the case of `CC(=O)OC[C@@]12[C@@H](OC(C)=O)CC[C@](C)(O)[C@]13OC(C)(C)[C@H](C[C@@H]2OC(=O)/C=C/c1ccccc1)[C@H]3O`, the half-maximal inhibitory concentration (IC50) in the test with LNCaP [1] was above 10 µM.
On the same count and under the same terms, the same measure for `CC(=O)OC[C@@]12[C@@H](OC(C)=O)CC[C@](C)(O)[C@]13OC(C)(COC(=O)c1ccccc1)[C@H](C[C@@H]2OC(=O)/C=C/c1ccccc1)[C@H]3O` (stereo partly specified): above 10 µM; for `CC(=O)OCC(=O)O[C@H]1CC[C@](C)(O)[C@]23OC(C)(COC(=O)c4ccccc4)[C@H]([C@H](O)[C@H](OC(=O)/C=C/c4ccccc4)[C@]12C)[C@H]3OC(C)=O` (stereo partly specified): above 10 µM.
As to `CCCCCCCCCCCCCCOc1ccc(C(=O)O)o1`, the outcome with LNCaP [14], in the test with LNCaP [15], in the test with LNCaP [16], in the test on LNCaP [17], in the test on LNCaP [18] and with LNCaP [19] was Active.
